The source made the active and inactive calls. The calls are words filed in the database; no cut-off is given here.
Assays:
[1] = target: T1, Cruzipain (Trypanosoma cruzi, UniProt P25779); test: Inhibition of Trypanosoma cruzi cruzain assessed as Z-Phe-Arg-aminomethylcoumarin cleavage by competitive binding assay
How it was run: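 Cruzain (0.4 nM) in 0.1 M sodium acetate pH 5.5, 5 mM DTT, 0.01% Triton X-100. Each compound tested at four or more concentrations against seven Z-FR-AMC levels (0.31-20 μM, 2-fold steps). Activity from initial rates over 5 min. Ki derived from Lineweaver-Burk and Dixon plots.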

[2] = target: T1, Cruzipain; test: Inhibition of Trypanosoma cruzi cruzain assessed as Z-Phe-Arg-aminomethylcoumarin cleavage
[3] = Inhibition of beta lactamase
How it was run: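 AmpC β-lactamase (1 nM final) with CENTA substrate (100 μM final; Km 48 μM) in 50 mM potassium phosphate, pH 7.0. Cleavage was read as absorbance at 405 nm over 3 min, and activity was taken from initial rates. Each compound was run twice: without Triton X-100 after a 5 min enzyme preincubation before substrate, and with 0.01% Triton X-100 with no preincubation. Inhibition was then compared between the two conditions.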

T1 sequence (P25779 whole entry): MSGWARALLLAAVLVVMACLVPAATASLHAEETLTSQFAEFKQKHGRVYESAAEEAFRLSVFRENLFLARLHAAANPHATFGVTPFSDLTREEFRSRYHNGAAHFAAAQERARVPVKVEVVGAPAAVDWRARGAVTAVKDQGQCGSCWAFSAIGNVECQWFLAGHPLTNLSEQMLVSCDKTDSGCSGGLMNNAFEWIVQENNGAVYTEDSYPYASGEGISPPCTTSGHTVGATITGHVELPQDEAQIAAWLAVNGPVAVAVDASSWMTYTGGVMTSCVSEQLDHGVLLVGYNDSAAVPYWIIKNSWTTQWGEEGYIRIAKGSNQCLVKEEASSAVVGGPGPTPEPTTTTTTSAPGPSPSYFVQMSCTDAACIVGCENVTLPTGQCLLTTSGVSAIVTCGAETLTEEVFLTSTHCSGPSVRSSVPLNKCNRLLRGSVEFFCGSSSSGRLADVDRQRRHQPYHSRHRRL

SMILES	Ki [1] [nM]	IC50 [2] [nM]	inhibition [3]
O=C(CNC(=O)c1ccccc1)OC(C(=O)Nc1cc(C(F)(F)F)ccc1Cl)c1ccccc1 (stereo unspecified)	65	300	inactive
COCCn1c(C)cc(C(=O)COC(=O)CNC(=O)c2ccccc2)c1C	–	18000	inactive
O=C(CNC(=O)c1ccc(Cl)cc1)OCC(=O)c1ccc2c(c1)OCCO2	–	500	inactive
CC(NC(=O)c1ccccc1Cl)C(=O)OC(C(=O)Nc1cc(C(F)(F)F)ccc1Cl)c1ccccc1 (stereo unspecified)	–	11000	inactive
Cc1cc(C(=O)NCC(=O)OC(C(=O)Nc2cc(C(F)(F)F)ccc2Cl)c2ccccc2)ccc1[N+](=O)[O-] (stereo unspecified)	–	400	inactive
Cc1cc(NC(=O)COC(=O)C(Cc2ccccc2)NC(=O)c2ccco2)no1 (stereo unspecified)	–	38000	inactive
COc1ccc(NC(=O)COC(=O)C(CC(C)C)N2C(=O)C3CC=CCC3C2=O)cc1Cl (stereo unspecified)	800	–	–
O=C(CNC(=O)c1ccc(Cl)cc1)OC(C(=O)Nc1ccc(Cl)cc1C(F)(F)F)c1ccccc1 (stereo unspecified)	–	700	inactive
CC(C)C(NC(=O)c1ccco1)C(=O)NCC(c1ccco1)N1CCCCC1 (stereo unspecified)	6000	7000	inactive
Cc1ccccc1OCC(=O)NCC(=O)OCC(=O)c1ccc2ccccc2c1	–	700	inactive
Clc1ccc2[nH]c3c(NCCCN4CCOCC4)ncnc3c2c1	2000	–	–
Cc1cc(NC(=O)COC(=O)C(Cc2c[nH]c3ccccc23)NC(=O)c2ccc(F)cc2)no1 (stereo unspecified)	–	3000	inactive
COc1ccc(Cl)cc1NC(=O)COC(=O)C(CC(C)C)N1C(=O)C2CC=CCC2C1=O (stereo unspecified)	–	1000	inactive

— ChEMBL document CHEMBL1177731, “Complementarity between a docking and a high-throughput screen in discovering new cruzain inhibitors” (J Med Chem, 2010)
